# Columns and labels:
# Mus musculus = species: Mus musculus; assay: Compound induced increase in cystolic free ca+2 concentration in murine peritoneal macrophages was measured; format: functional
# Outline: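 Murine peritoneal macrophages from male ICR mice given ip 10% protease peptone 3 days before, adhered 1.5 h at 37 °C, fura-2 AM loaded (4 μM, 24 °C, 1.5 h). Fura-2 fluorescence ratio (340/380 nm excitation, 505 nm emission) at 37 °C. Compound at 100 nM; rise expressed as % of 100 nM ET-1 response.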
# [1] = target: T1, Endothelin-1 receptor (Sus scrofa) (UniProt Q29010); assay: Endothelin A receptor agonist activity as maximum vasoconstriction in porcine coronary artery; format: functional, tissue-based
# T1 sequence (whole entry): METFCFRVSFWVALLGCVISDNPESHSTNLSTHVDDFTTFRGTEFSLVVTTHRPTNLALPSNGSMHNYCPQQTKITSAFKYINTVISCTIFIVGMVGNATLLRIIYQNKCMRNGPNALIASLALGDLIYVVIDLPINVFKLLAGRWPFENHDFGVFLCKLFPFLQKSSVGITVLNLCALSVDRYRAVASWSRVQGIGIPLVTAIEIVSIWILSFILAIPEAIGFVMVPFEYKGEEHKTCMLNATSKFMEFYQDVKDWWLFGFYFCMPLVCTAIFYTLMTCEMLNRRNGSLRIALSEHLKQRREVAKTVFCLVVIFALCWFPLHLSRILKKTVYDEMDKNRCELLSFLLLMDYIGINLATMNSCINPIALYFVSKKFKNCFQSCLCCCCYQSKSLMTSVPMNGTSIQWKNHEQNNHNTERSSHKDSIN
# Outline: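 Porcine right coronary artery, endothelium-denuded helical strips in Krebs-Henseleit, 37 °C, isometric tension. Compound applied cumulatively, up to 1 μM. Maximal contraction expressed as % of 60 mM KCl-induced tension; n in parentheses.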
# [2] = target: Endothelin receptor, ET-A/ET-B (Homo sapiens) (UniProt P24530+P25101); assay: Antagonism of sarafotoxin S6c-induced vasoconstriction in rabbit pulmonary artery at both ETA and ETB receptors; format: functional; conditions: Oryctolagus cuniculus; target entry is the homologue from another species
# Outline: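 Rabbit pulmonary artery, endothelium-denuded 5-mm rings in Krebs-Henseleit, 95% O2-5% CO2, 37 °C, isometric tension. Compound added 15 min before cumulative sarafotoxin S6c. Tension normalized to 60 mM KCl response. Antagonism given as pA2 (van Rossum) or pD2' value; n in parentheses.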
# Endothelin-1 receptor [3] = target: T2, Endothelin-1 receptor (Sus scrofa, UniProt Q29010); assay: Tested for the competitive binding versus [125I]- ET-1 determined in porcine cardiac ventricular membrane for Endothelin A receptor
# T2 sequence (Q29010 whole entry): T1 sequence (whole entry)
# Outline: (§1)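 Membranes (porcine cardiac ventricle at 12 μg/mL for ETA; bovine cerebrum at 150 μg/mL for ETB) in pH 7.2 Tris/EGTA/Mg acetate/0.1% BSA buffer with protease inhibitors. Incubated with 100 pM [125I]ET-1 and varied compound for 1 h at 25 °C, then filtered and counted by gamma counter. IC50 given as mean ± SEM of ≥3 determinations.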
# Endothelin-1 receptor [4] = target: T2, Endothelin-1 receptor; assay: ETA receptor antagonist activity was measured by inhibition of ET-1 induced vasoconstriction in isolated porcine coronary artery; format: functional, tissue-based; conditions: read-out: pA2 (converted)
# Outline: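 Porcine right coronary artery, endothelium-denuded 2 × 5-mm helical strips in Krebs-Henseleit, 95% O2-5% CO2, 37 °C, isometric tension. Compound added 15 min before cumulative ET-1. Tension normalized to 60 mM KCl. pA2 by van Rossum's method; n in parentheses.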
# [5] = target: T3, Endothelin receptor type B (Bos taurus, UniProt P28088); assay: Tested for the competitive binding versus [125I]- ET-1 determined in bovine cerebrum membrane for Endothelin B receptor; format: cell membranes; outline: as §1
# T3 sequence (P28088 whole entry): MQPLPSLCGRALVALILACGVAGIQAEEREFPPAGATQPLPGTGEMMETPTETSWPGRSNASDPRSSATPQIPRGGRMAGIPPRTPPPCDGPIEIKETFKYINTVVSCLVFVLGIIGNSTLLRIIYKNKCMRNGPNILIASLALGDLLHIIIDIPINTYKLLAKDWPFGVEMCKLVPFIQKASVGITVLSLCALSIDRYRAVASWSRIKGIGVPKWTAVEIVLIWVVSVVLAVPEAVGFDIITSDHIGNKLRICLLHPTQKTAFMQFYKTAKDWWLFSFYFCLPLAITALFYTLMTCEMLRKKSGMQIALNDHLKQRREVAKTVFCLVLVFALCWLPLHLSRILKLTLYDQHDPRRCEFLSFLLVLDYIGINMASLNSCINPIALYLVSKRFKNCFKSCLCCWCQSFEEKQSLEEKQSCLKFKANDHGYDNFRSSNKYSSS
# Chain of Endothelin receptor, ET-A/ET-B (Homo sapiens) (P24530 whole entry, looked up): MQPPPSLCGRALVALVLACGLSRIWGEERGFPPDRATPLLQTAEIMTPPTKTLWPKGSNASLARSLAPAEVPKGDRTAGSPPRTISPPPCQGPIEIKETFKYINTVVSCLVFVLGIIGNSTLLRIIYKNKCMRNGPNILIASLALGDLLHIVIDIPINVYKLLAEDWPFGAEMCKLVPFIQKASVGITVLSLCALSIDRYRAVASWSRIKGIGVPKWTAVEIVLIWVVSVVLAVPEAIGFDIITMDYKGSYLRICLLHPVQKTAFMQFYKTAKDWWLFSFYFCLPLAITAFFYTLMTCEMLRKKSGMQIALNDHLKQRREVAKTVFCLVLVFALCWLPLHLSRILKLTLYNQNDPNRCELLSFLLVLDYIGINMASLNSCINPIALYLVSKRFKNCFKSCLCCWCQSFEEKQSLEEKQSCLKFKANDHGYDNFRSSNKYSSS
# Chain of Endothelin receptor, ET-A/ET-B (Homo sapiens) (P25101 whole entry, looked up): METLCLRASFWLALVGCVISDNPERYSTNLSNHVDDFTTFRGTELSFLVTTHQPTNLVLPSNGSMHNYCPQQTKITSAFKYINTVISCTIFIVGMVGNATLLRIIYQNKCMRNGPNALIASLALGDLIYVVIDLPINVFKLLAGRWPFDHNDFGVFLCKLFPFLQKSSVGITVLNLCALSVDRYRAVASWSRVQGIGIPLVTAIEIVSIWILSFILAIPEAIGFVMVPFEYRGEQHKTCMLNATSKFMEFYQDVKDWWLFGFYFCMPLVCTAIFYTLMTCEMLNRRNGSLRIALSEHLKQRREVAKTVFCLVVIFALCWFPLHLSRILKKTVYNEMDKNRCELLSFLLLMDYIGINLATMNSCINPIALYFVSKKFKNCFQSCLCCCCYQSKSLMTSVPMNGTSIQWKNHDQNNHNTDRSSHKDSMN
structure (smiles),measurement,setting,value
CC[C@H](C)[C@H](NC(=O)[C@H](CC1CCCCC1)NC(=O)[C@@H](NC(=O)[C@H](CC(C)C)NC(=O)[C@H](Cc1c[nH]cn1)NC(=O)[C@@H]1CSSC[C@H](N)C(=O)N[C@@H](CO)C(=O)N[C@H]2CSSC[C@H](NC(=O)[C@H](CCC(=O)O)NC(=O)[C@H](CCCCN)NC(=O)[C@H](CC(=O)O)NC(=O)[C@H](CCSC)NC(=O)[C@H](CC(C)C)NC(=O)[C@H](CO)NC(=O)[C@H](CO)NC2=O)C(=O)N[C@@H](C(C)C)C(=O)N[C@@H](Cc2ccc(O)cc2)C(=O)N[C@@H](Cc2ccccc2)C(=O)N1)[C@@H](C)O)C(=O)N[C@@H](Cc1c[nH]c2ccccc12)C(=O)O [listing 1 of 2 here],[Ca2+] increase,Mus musculus,10
CC[C@H](C)[C@H](NC(=O)[C@H](CC1CCCCC1)NC(=O)[C@@H](NC(=O)[C@H](CC(C)C)NC(=O)[C@H](Cc1c[nH]cn1)NC(=O)[C@@H]1CSSC[C@@H](N)C(=O)N[C@@H](CO)C(=O)N[C@@H]2CSSC[C@H](NC(=O)[C@H](CCC(=O)O)NC(=O)[C@@H](CCCCN)NC(=O)[C@@H](CC(=O)O)NC(=O)[C@@H](CCSC)NC(=O)[C@H](CC(C)C)NC(=O)[C@@H](CO)NC(=O)[C@H](CO)NC2=O)C(=O)N[C@@H](C(C)C)C(=O)N[C@H](Cc2ccc(O)cc2)C(=O)N[C@@H](Cc2ccccc2)C(=O)N1)[C@@H](C)O)C(=O)N[C@@H](Cc1c[nH]c2ccccc12)C(=O)O,Max vasoconstriction,[1],2
same,pD2,[2],7.8
CC[C@H](C)[C@H](NC(=O)[C@H](CC(C)C)NC(=O)[C@H](CC(C)C)NC(=O)[C@H](Cc1cnc[nH]1)NC(=O)[C@@H]1CSSC[C@H](N)C(=O)N[C@@H](CO)C(=O)N[C@H]2CSSC[C@H](NC(=O)[C@H](CCC(=O)O)NC(=O)[C@H](CCCCN)NC(=O)[C@H](CC(=O)O)NC(=O)[C@H](CCSC)NC(=O)[C@H](CC(C)C)NC(=O)[C@H](CO)NC(=O)[C@H](CO)NC2=O)C(=O)N[C@@H](C(C)C)C(=O)N[C@@H](Cc2ccc(O)cc2)C(=O)N[C@@H](Cc2ccccc2)C(=O)N1)C(=O)N[C@H](C(=O)N[C@@H](Cc1c[nH]c2ccccc12)C(=O)O)[C@@H](C)CC,IC50,Endothelin-1 receptor [3],8.6 nM
same,Kb,Endothelin-1 receptor [4],5010 nM
same,IC50,[5],0.45 nM
CC[C@H](C)[C@H](NC(=O)[C@H](CC(C)C)NC(=O)[C@@H](NC(=O)[C@H](CC(C)C)NC(=O)[C@H](Cc1c[nH]cn1)NC(=O)[C@@H]1CSSC[C@H](N)C(=O)N[C@@H](CO)C(=O)N[C@H]2CSSC[C@H](NC(=O)[C@H](CCC(=O)O)NC(=O)[C@H](CCCCN)NC(=O)[C@H](CC(=O)O)NC(=O)[C@H](CCSC)NC(=O)[C@H](CC(C)C)NC(=O)[C@H](CO)NC(=O)[C@H](CO)NC2=O)C(=O)N[C@@H](C(C)C)C(=O)N[C@@H](Cc2ccc(O)cc2)C(=O)N[C@@H](Cc2ccccc2)C(=O)N1)[C@@H](C)O)C(=O)N[C@@H](Cc1c[nH]c2ccccc12)C(=O)O [listing 1 of 2 here],IC50,Endothelin-1 receptor [3],0.42 nM
same,Kb,Endothelin-1 receptor [4],20 nM
same,IC50,[5],0.17 nM
CC[C@H](C)[C@H](NC(=O)[C@H](CC(C)(C)C)NC(=O)[C@@H](NC(=O)[C@H](CC(C)C)NC(=O)[C@H](Cc1c[nH]cn1)NC(=O)[C@@H]1CSSC[C@H](N)C(=O)N[C@@H](CO)C(=O)N[C@H]2CSSC[C@H](NC(=O)[C@H](CCC(=O)O)NC(=O)[C@H](CCCCN)NC(=O)[C@H](CC(=O)O)NC(=O)[C@H](CCSC)NC(=O)[C@H](CC(C)C)NC(=O)[C@H](CO)NC(=O)[C@H](CO)NC2=O)C(=O)N[C@@H](C(C)C)C(=O)N[C@@H](Cc2ccc(O)cc2)C(=O)N[C@@H](Cc2ccccc2)C(=O)N1)[C@@H](C)O)C(=O)N[C@@H](Cc1c[nH]c2ccccc12)C(=O)O,[Ca2+] increase,Mus musculus,0
CC[C@H](C)[C@H](NC(=O)[C@H](CC(=O)O)NC(=O)[C@H](CC(C)C)NC(=O)[C@H](Cc1c[nH]cn1)NC(=O)[C@@H]1CSSC[C@H](N)C(=O)N[C@@H](CO)C(=O)N[C@H]2CSSC[C@H](NC(=O)[C@H](CCC(=O)O)NC(=O)[C@H](CCCCN)NC(=O)[C@H](CC(=O)O)NC(=O)[C@H](CCSC)NC(=O)[C@H](CC(C)C)NC(=O)[C@H](CO)NC(=O)[C@H](CO)NC2=O)C(=O)N[C@@H](C(C)C)C(=O)N[C@@H](Cc2ccc(O)cc2)C(=O)N[C@@H](Cc2ccccc2)C(=O)N1)C(=O)N[C@H](C(=O)N[C@@H](Cc1c[nH]c2ccccc12)C(=O)O)[C@@H](C)CC [ENDOTHELIN],IC50,Endothelin-1 receptor [3],0.15 nM
same,[Ca2+] increase,Mus musculus,100
same,IC50,[5],0.12 nM
CC[C@H](C)[C@H](NC(=O)[C@H](CC(C)C)NC(=O)[C@@H](NC(=O)[C@H](CC(C)C)NC(=O)[C@H](Cc1c[nH]cn1)NC(=O)[C@@H]1CSSC[C@H](N)C(=O)N[C@@H](CO)C(=O)N[C@H]2CSSC[C@H](NC(=O)[C@H](CCC(=O)O)NC(=O)[C@H](CCCCN)NC(=O)[C@H](CC(=O)O)NC(=O)[C@H](CCSC)NC(=O)[C@H](CC(C)C)NC(=O)[C@H](CO)NC(=O)[C@H](CO)NC2=O)C(=O)N[C@@H](C(C)C)C(=O)N[C@@H](Cc2ccc(O)cc2)C(=O)N[C@@H](Cc2ccccc2)C(=O)N1)[C@@H](C)O)C(=O)N[C@@H](Cc1c[nH]c2ccccc12)C(=O)O [listing 2 of 2 here],[Ca2+] increase,Mus musculus,28
CC[C@H](C)[C@H](NC(=O)[C@H](CC(=O)O)NC(=O)[C@H](CC(C)C)NC(=O)[C@H](Cc1c[nH]cn1)NC(=O)[C@@H]1CSSC[C@H](NC(=O)[C@H](CCC(=O)O)NC(=O)[C@H](CCCCN)NC(=O)[C@H](CC(=O)O)NC(=O)[C@H](CCSC)NC(=O)[C@H](CC(C)C)NC(=O)[C@H](CO)NC(=O)[C@H](CO)NC(=O)[C@@H]2CSSC[C@H](N)C(=O)N[C@@H](CO)C(=O)N2)C(=O)N[C@@H](C(C)C)C(=O)N[C@@H](Cc2ccc(O)cc2)C(=O)N[C@@H](Cc2ccccc2)C(=O)N1)C(=O)N[C@H](C(=O)N[C@@H](Cc1c[nH]c2ccccc12)C(=O)O)[C@@H](C)CC,[Ca2+] increase,Mus musculus,100
CC[C@H](C)[C@H](NC(=O)[C@H](CC1CCCCC1)NC(=O)[C@@H](NC(=O)[C@H](CC(C)C)NC(=O)[C@H](Cc1c[nH]cn1)NC(=O)[C@@H]1CSSC[C@H](N)C(=O)N[C@@H](CO)C(=O)N[C@H]2CSSC[C@H](NC(=O)[C@H](CCC(=O)O)NC(=O)[C@H](CCCCN)NC(=O)[C@H](CC(=O)O)NC(=O)[C@H](CCSC)NC(=O)[C@H](CC(C)C)NC(=O)[C@H](CO)NC(=O)[C@H](CO)NC2=O)C(=O)N[C@@H](C(C)C)C(=O)N[C@@H](Cc2ccc(O)cc2)C(=O)N[C@@H](Cc2ccccc2)C(=O)N1)[C@@H](C)O)C(=O)N[C@@H](Cc1c[nH]c2ccccc12)C(=O)O [listing 2 of 2 here],IC50,Endothelin-1 receptor [3],0.61 nM
same,Kb,Endothelin-1 receptor [4],20 nM
same,IC50,[5],0.42 nM
CC[C@H](C)[C@H](NC(=O)[C@H](CC(=O)O)NC(=O)[C@H](CC(C)C)NC(=O)[C@H](Cc1cnc[nH]1)NC(=O)[C@@H]1CSSC[C@H](NC(=O)[C@H](CCC(=O)O)NC(=O)[C@H](CCCCN)NC(=O)[C@H](CC(=O)O)NC(=O)[C@H](CCSC)NC(=O)[C@H](CC(C)C)NC(=O)[C@H](CO)NC(=O)[C@H](CO)NC(=O)[C@@H]2CSSC[C@H](N)C(=O)N[C@@H](CO)C(=O)N2)C(=O)N[C@@H](C(C)C)C(=O)N[C@@H](Cc2ccc(O)cc2)C(=O)N[C@@H](Cc2ccccc2)C(=O)N1)C(=O)N[C@H](C(=O)N[C@@H](Cc1c[nH]c2ccccc12)C(=O)O)[C@@H](C)CC,IC50,Endothelin-1 receptor [3],5.9 nM
same,IC50,[5],0.093 nM

# Source: ChEMBL document CHEMBL1126560, “Endothelin-1 analogues substituted at both position 18 and 19: highly potent endothelin antagonists with no selectivity for either receptor subtype ETA or ETB” (J Med Chem, 1993)
